Test results: ChEMBL document CHEMBL3400073, “Design, synthesis and biological evaluation of new hybrid anticonvulsants derived from N-benzyl-2-(2,5-dioxopyrrolidin-1-yl)propanamide and 2-(2,5-dioxopyrrolidin-1-yl)butanamide derivatives” (Bioorg Med Chem, 2015)
The source made the active and inactive calls. The calls are words filed in the database; no cut-off is given here.

Tests used:
[1] = tested on: Mus musculus; assay: Anticonvulsant activity in intraperitoneally dosed Albino Swiss CD1 mouse after 0.5 hrs by maximal electroshock test; format: functional
How it was run: (§1)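 Male CD-1 mice were dosed ip (0.1 mL/10 g, methylcellulose vehicle), at least four dose groups of 6 mice each. Protection in MES meant no hindlimb tonic extension after a 25 mA, 50 Hz, 0.2 s ear-electrode shock. Protection in scPTZ meant no clonus over 30 min.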

[2] = tested on: Mus musculus; assay: Anticonvulsant activity in intraperitoneally dosed Albino Swiss CD1 mouse assessed as time to peak effect after 2 hrs by subcutaneous pentylenetetrazole test; format: functional
[3] = tested on: Mus musculus; assay: Neurological toxicity in Albino Swiss CD1 mouse at 100 mg/kg, ip after 2 hrs by rotarod test; format: organism-based; design: dose 100 mg/kg, route intraperitoneal; settings: in vivo
How it was run: (§2)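 Mice were trained on a 2 cm rod for 3 min, with unlimited trials, at least 24 h before testing. Each was then dosed ip at 100 mg/kg and tested at 10 rpm 0.5 h or 2 h later, in groups of 4. Failure to stay on the rod for at least 1 min indicated neurotoxicity.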

[4] = Neurological toxicity in intraperitoneally dosed Albino Swiss CD1 mouse by rotarod test; format: organism-based; settings: in vivo, ip
How it was run: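 Mice trained on the rotarod were given various ip doses, four groups in all, and tested at 10 rpm. Failure to stay on the rod for at least 1 min indicated neurotoxicity.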

[5] = tested on: Mus musculus; assay: Anticonvulsant activity in intraperitoneally dosed Albino Swiss CD1 mouse by subcutaneous pentylenetetrazole test; format: functional; how it was run: as §1
[6] = tested on: Mus musculus; assay: Protective index, ratio of neurotoxic TD50 in Albino Swiss CD1 mouse by rotarod test to anticonvulsant ED50 in Albino Swiss CD1 mouse by subcutaneous pentylenetetrazole test
How it was run: (§3)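 The protective index is the rotarod TD50 divided by the MES or scPTZ ED50. Each value came from ip dosing in male CD-1 mice with probit analysis, and the reference drugs were tested under the same conditions.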

[7] = tested on: Mus musculus; assay: Anticonvulsant activity in intraperitoneally dosed Albino Swiss CD1 mouse after 0.5 hrs by subcutaneous pentylenetetrazole test; format: functional; how it was run: as §1
[8] = tested on: Mus musculus; assay: Neurological toxicity in Albino Swiss CD1 mouse at 100 mg/kg, ip after 0.5 hrs by rotarod test; format: organism-based; design: dose 100 mg/kg, route intraperitoneal; settings: in vivo; how it was run: as §2
[9] = tested on: Mus musculus; assay: Anticonvulsant activity in intraperitoneally dosed Albino Swiss CD1 mouse assessed as time to peak effect by maximal electroshock test; format: functional
[10] = species on record: Mus musculus; assay: Protective index, ratio of neurotoxic TD50 in Albino Swiss CD1 mouse by rotarod test to anticonvulsant ED50 in Albino Swiss CD1 mouse by maximal electroshock test; how it was run: as §3
[11] = tested on: Mus musculus; assay: Anticonvulsant activity in intraperitoneally dosed Albino Swiss CD1 mouse by maximal electroshock test; format: functional; settings: Albino Swiss CD1, ip; how it was run: as §1
[12] = tested on: Mus musculus; assay: Anticonvulsant activity in Albino Swiss CD1 mouse at 100 mg/kg, ip after 2 hrs by maximal electroshock test; format: functional, organism-based; design: dose 100 mg/kg
How it was run: (§4)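 Male CD-1 mice, 16–26 g, in groups of 4, each mouse used once, were given 100 mg/kg ip (0.1 mL/10 g, methylcellulose vehicle). MES used 25 mA, 500 V, 50 Hz delivered by ear electrodes for 0.2 s, and absence of hindlimb tonic extension counted as protection. In scPTZ, mice without clonic convulsions over 30 min of observation counted as protected. Both tests were run 0.5 h or 2 h after dosing.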

[13] = tested on: Mus musculus; assay: Anticonvulsant activity in Albino Swiss CD1 mouse at 100 mg/kg, ip after 2 hrs by subcutaneous pentylenetetrazole test; format: functional, organism-based; design: dose 100 mg/kg; how it was run: as §4
[14] = tested on: Mus musculus; assay: Anticonvulsant activity in Albino Swiss CD1 mouse at 100 mg/kg, ip after 0.5 hrs by subcutaneous pentylenetetrazole test; format: functional, organism-based; design: dose 100 mg/kg; how it was run: as §4
[15] = tested on: Mus musculus; assay: Anticonvulsant activity in Albino Swiss CD1 mouse at 100 mg/kg, ip after 0.5 hrs by maximal electroshock test; format: functional, organism-based; design: dose 100 mg/kg; how it was run: as §4

| SMILES | MED50 [1] | Time [2] | Activity [3] | TD50 [4] | ED50 [5] | Ratio TD50/ED50 [6] | MED50 [7] | Activity [8] | Time [9] | Ratio TD50/ED50 [10] | ED50 [11] | Activity [12] | Activity [13] | Activity [14] | Activity [15] |
| --- | --- | --- | --- | --- | --- | --- | --- | --- | --- | --- | --- | --- | --- | --- | --- |
| CC(C(=O)NCc1ccc(Cl)cc1)N1C(=O)CCC1=O (racemic) | 100 mg/kg | 0.5 h | Non-toxic | 228 mg/kg | 43.6 mg/kg | 5.23 | 100 mg/kg | Non-toxic | 0.5 h | 2.48 | 91.8 mg/kg | inactive | inactive |  |  |
| CC1CC(=O)N(C(C)C(=O)NCc2cccc(C(F)(F)F)c2)C1=O (racemic) |  |  | Non-toxic |  |  |  |  | Non-toxic |  |  |  | inactive | inactive | inactive | inactive |
| CC1CC(=O)N(C(C)C(=O)NCc2ccc(Cl)cc2)C1=O (racemic) |  |  | Non-toxic |  |  |  |  | Non-toxic |  |  |  | inactive | inactive | inactive | inactive |
| COC[C@@H](NC(C)=O)C(=O)NCc1ccccc1 [LACOSAMIDE] |  | 0.5 h |  |  | > 500 mg/kg |  |  |  | 0.5 h |  | 9.24 mg/kg |  |  |  |  |
| NC(=O)N1c2ccccc2C=Cc2ccccc21 [CARBAMAZEPINE] |  | 0.5 h |  | 49.3 mg/kg | > 100 mg/kg |  |  |  | 0.5 h | 3.47 | 14.2 mg/kg |  |  |  |  |
| CC(C(=O)NCc1ccccc1)N1C(=O)CCC1=O (racemic) | 100 mg/kg | 0.5 h | Non-toxic |  |  |  | 100 mg/kg | Non-toxic | 0.5 h |  |  | inactive | inactive |  |  |
| CCCC(CCC)C(=O)O [VALPROIC ACID] |  | 0.5 h |  |  |  |  |  |  | 0.5 h |  |  |  |  |  |  |
| CCC(C(=O)NCc1cccc(Cl)c1)N1C(=O)CCC1=O (racemic) | 100 mg/kg | 0.5 h | Non-toxic | 180 mg/kg | 78.8 mg/kg | 2.28 | 100 mg/kg | Non-toxic | 0.5 h | 1.12 | 96.5 mg/kg | inactive | inactive |  |  |
| CC1CC(=O)N(C(C)C(=O)NCc2ccccc2F)C1=O (racemic) | 100 mg/kg | 0.5 h | Non-toxic | 239 mg/kg |  |  |  | Non-toxic | 0.5 h | 2.97 | 80.5 mg/kg | inactive | inactive | inactive |  |
| CC(C(=O)NCc1cccc(F)c1)N1C(=O)CCC1=O (racemic) | 100 mg/kg | 0.5 h | Non-toxic | > 500 mg/kg |  |  |  | Non-toxic | 0.5 h | >6.46 | 77.4 mg/kg | inactive | inactive | inactive |  |
| CC1CC(=O)N(C(C)C(=O)NCC2CCCCC2)C1=O (racemic) |  |  | Non-toxic |  |  |  |  | Non-toxic |  |  |  | inactive | inactive | inactive | inactive |
| CC(C(=O)NCc1ccccc1C(F)(F)F)N1C(=O)CCC1=O (racemic) |  |  | Non-toxic |  |  |  |  | Non-toxic |  |  |  | inactive | inactive | inactive | inactive |
| CCC(C(=O)NCc1ccc(C(F)(F)F)cc1)N1C(=O)CCC1=O (racemic) | 100 mg/kg | 0.5 h | Non-toxic | 112 mg/kg | 80.4 mg/kg | 1.4 | 100 mg/kg | Non-toxic | 0.5 h | 1.62 | 69.4 mg/kg | inactive | inactive |  |  |
| CC(C(=O)NCc1cccc(Cl)c1)N1C(=O)CCC1=O (racemic) | 100 mg/kg | 0.5 h | Non-toxic | 347 mg/kg |  |  |  | Non-toxic | 0.5 h | 4.23 | 82 mg/kg | inactive | inactive | inactive |  |
| CC(C(=O)NCc1cccc(C(F)(F)F)c1)N1C(=O)CCC1=O (racemic) | 100 mg/kg | 0.5 h | Non-toxic | 332 mg/kg |  |  |  | Non-toxic | 0.5 h | 3.59 | 92.4 mg/kg | inactive | inactive | inactive |  |
| CCC(C(=O)NCC1CCCCC1)N1C(=O)CCC1=O (racemic) |  |  | Non-toxic |  |  |  |  | Non-toxic |  |  |  | inactive | inactive | inactive | inactive |
| CC1CC(=O)N(C(C)C(=O)NCc2cccc(Cl)c2)C1=O (racemic) | 100 mg/kg | 0.5 h | Non-toxic | 247 mg/kg |  |  |  | Non-toxic | 0.5 h | 2.73 | 90.3 mg/kg | inactive | inactive | inactive |  |
| CC(C(=O)NCc1ccc(F)cc1)N1C(=O)CCC1=O (racemic) |  |  | Non-toxic |  |  |  |  | Non-toxic |  |  |  | inactive | inactive | inactive | inactive |
| CC(C(=O)NCC1CCCCC1)N1C(=O)CCC1=O (centres undefined) |  |  | Non-toxic |  |  |  |  | Non-toxic |  |  |  | inactive | inactive | inactive | inactive |
| CCC1(C)CC(=O)NC1=O (centres undefined) [ETHOSUXIMIDE] |  | 0.25 h |  |  |  |  |  |  | 0.25 h |  | > 500 mg/kg |  |  |  |  |
| CC1CC(=O)N(C(C)C(=O)NCc2cccc(F)c2)C1=O (racemic) | 100 mg/kg | 0.5 h | Non-toxic | 297 mg/kg |  |  |  | Non-toxic | 0.5 h | 2.29 | 130 mg/kg | inactive | inactive | inactive |  |
| CC1CC(=O)N(C(C)C(=O)NCc2ccccc2C(F)(F)F)C1=O (racemic) |  |  | Non-toxic |  |  |  |  | Non-toxic |  |  |  | inactive | inactive | inactive | inactive |
| CC(C(=O)NCc1ccccc1Cl)N1C(=O)CCC1=O (racemic) | 100 mg/kg | 0.5 h | Non-toxic | 340 mg/kg |  |  |  | Non-toxic | 0.5 h | 4.57 | 74.5 mg/kg | inactive | inactive | inactive |  |
| CC1CC(=O)N(C(C)C(=O)NCc2ccc(F)cc2)C1=O (racemic) |  |  | Non-toxic |  |  |  |  | Non-toxic |  |  |  | inactive | inactive | inactive | inactive |
| CC1CC(=O)N(C(C)C(=O)NCc2ccccc2Cl)C1=O (racemic) | 100 mg/kg | 0.5 h | Non-toxic | 275 mg/kg |  |  |  | Non-toxic | 0.5 h | 3.2 | 85.8 mg/kg | inactive | inactive | inactive |  |
